# Assay results as given in ChEMBL document CHEMBL1121802, “Imine analogues of tricyclic antidepressants” (1981).
# Tests used:
# Format in all cases: functional
# Mus musculus [1] = experiment: The effect on excitement was measured in mice following oral administration
# Method in brief: (§1)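 Observed at 0.5, 2, 5 and 24 h for ataxia (abnormal gait/imprecise movement), pupil diameter (dissecting microscope, 20×, micrometer), excitement (spontaneous running/jumping) and electroshock protection (corneal electrodes at 2 and 5 h). ED50 by Thompson method.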
# Mus musculus [2] = experiment: The effect on electroshock protection in mice following oral administration; method in brief: as §1
# Mus musculus [3] = experiment: The effect on 24-hour mortality in mice following oral administration
# Mus musculus [4] = experiment: Effect on pupil dilation was measured in mice upon oral administration; method in brief: as §1
# Mus musculus [5] = experiment: Antidepressant activity by determining the reversal of tetrabenazine-induced ptosis upon oral administration
# Method in brief: (§2)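 Mice given test drug orally; 30 min later challenged with tetrabenazine (methanesulfonate) 32 mg/kg ip in 0.05 M KCl pH 2.0. Scored 1 h after test drug for exploratory activity and ptosis; ptosis antagonism = lid closure <50% in both eyes exactly 2 s after placing mouse facing observer. ED50 calculated by Thompson method.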
# Mus musculus [6] = experiment: The effect on ataxia in mice following oral administration; method in brief: as §1
# Mus musculus [7] = experiment: Antidepressant activity by determining the decreased exploratory activity in mice upon oral administration; method in brief: as §2
# Mus musculus [8] = experiment: Compound was tested for antidepressant activity by determining the decreased exploratory activity in mice upon oral administration; 2.6-28; method in brief: as §2
# Mus musculus [9] = experiment: Compound was tested for antidepressant activity by determining the reversal of tetrabenazine-induced ptosis upon oral administration; 48-203; method in brief: as §2
# Mus musculus [10] = experiment: Compound was tested for antidepressant activity by determining the reversal of tetrabenazine-induced ptosis upon oral administration; 2.0-3.1; method in brief: as §2
# Mus musculus [11] = experiment: Compound was tested for antidepressant activity by determining the decreased exploratory activity in mice upon oral administration; 4.2-9.7; method in brief: as §2
# Mus musculus [12] = experiment: Compound was tested for antidepressant activity by determining the reversal of tetrabenazine-induced ptosis upon oral administration; 11-29; method in brief: as §2
# Mus musculus [13] = experiment: compound was tested for antidepressant activity by determining the decreased exploratory activity in mice upon oral administration; […]
# Method in brief: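 Mice got the test drug, then 30 min later tetrabenazine (as methanesulfonate) 32 mg/kg ip, dissolved in 0.20 mL of 0.05 M KCl at pH 2.0. One hour after test drug (30 min after tetrabenazine), animals were scored for exploratory activity and ptosis. Reversal of the tetrabenazine-induced decrease in exploration was the read-out.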
# Mus musculus [14] = experiment: Compound was tested for antidepressant activity by determining the reversal of tetrabenazine-induced ptosis upon oral administration; 6-20; method in brief: as §2
# Mus musculus [15] = experiment: Compound was tested for antidepressant activity by determining the decreased exploratory activity in mice upon oral administration; 8-58; method in brief: as §2
# Mus musculus [16] = experiment: Compound was tested for antidepressant activity by determining the decreased exploratory activity in mice upon oral administration; 4.1-12; method in brief: as §2
# Mus musculus [17] = experiment: Compound was tested for antidepressant activity by determining the reversal of tetrabenazine-induced ptosis upon oral administration; 0.8-2.6; method in brief: as §2
# Mus musculus [18] = experiment: Compound was tested for antidepressant activity by determining the reversal of tetrabenazine-induced ptosis upon oral administration; 0.3-1.2; method in brief: as §2
# Mus musculus [19] = experiment: Compound was tested for antidepressant activity by determining the decreased exploratory activity in mice upon oral administration; 1.2-5.5; method in brief: as §2
# Mus musculus [20] = experiment: Compound was tested for antidepressant activity by determining the decreased exploratory activity in mice upon oral administration; 0.4-1.1; method in brief: as §2
# Mus musculus [21] = experiment: Compound was tested for antidepressant activity by determining the reversal of tetrabenazine-induced ptosis upon oral administration; 0.17-0.37; method in brief: as §2
# Mus musculus [22] = experiment: Compound was tested for antidepressant activity by determining the decreased exploratory activity in mice upon oral administration; method in brief: as §2
SMILES,ED50 (Mus musculus [1]),ED50 (Mus musculus [2]),ED50 (Mus musculus [3]),ED50 (Mus musculus [4]),ED50 (Mus musculus [5]),ED50 (Mus musculus [6]),ED50 (Mus musculus [7]),other results
CN(C)CCCN=c1c2ccccc2oc2ccccc12,> 324 mg/kg,> 324 mg/kg,300 mg/kg,> 324 mg/kg,> 125 mg/kg,60 mg/kg,> 125 mg/kg,–
CNCCN=C1c2ccccc2CCc2ccccc21,> 324 mg/kg,> 324 mg/kg,200 mg/kg,60 mg/kg,< 5 mg/kg,36 mg/kg,–,ED50 (Mus musculus [8]): 8.5 mg/kg
CN(C)CCC/N=C1\c2ccccc2CS(=O)(=O)c2ccccc21,> 324 mg/kg,> 324 mg/kg,20 mg/kg,20 mg/kg,> 125 mg/kg,200 mg/kg,> 125 mg/kg,–
CN(C)CCC/N=C1\c2ccccc2CSc2ccccc21,> 324 mg/kg,> 324 mg/kg,60 mg/kg,60 mg/kg,> 81 mg/kg,60 mg/kg,81 mg/kg,–
CN(C)CCC/N=C1\c2ccccc2COc2ccccc21,> 324 mg/kg,> 324 mg/kg,200 mg/kg,20 mg/kg,–,20 mg/kg,> 125 mg/kg,ED50 (Mus musculus [9]): 99 mg/kg
CN(C)CCN=C1c2ccccc2C2C(Cl)C2c2ccccc21 (centres undefined),> 324 mg/kg,> 324 mg/kg,> 324 mg/kg,200 mg/kg,> 125 mg/kg,200 mg/kg,> 125 mg/kg,–
CN(C)CCN=c1c2ccccc2ccc2ccccc12,7 mg/kg,> 324 mg/kg,36 mg/kg,4 mg/kg,–,4 mg/kg,–,ED50 (Mus musculus [10]): 2.5 mg/kg; ED50 (Mus musculus [11]): 6.4 mg/kg
NCCN=C1c2ccccc2CCc2ccccc21,> 324 mg/kg,200 mg/kg,200 mg/kg,200 mg/kg,–,100 mg/kg,–,ED50 (Mus musculus [12]): 18 mg/kg; ED50 (Mus musculus [13]): 56 mg/kg
CN(C)CCN=c1c2ccccc2sc2ccccc12,> 324 mg/kg,> 324 mg/kg,300 mg/kg,36 mg/kg,–,60 mg/kg,–,ED50 (Mus musculus [14]): 11 mg/kg; ED50 (Mus musculus [15]): 22 mg/kg
CN(C)CCN=C(c1ccccc1)c1ccccc1,> 324 mg/kg,> 200 mg/kg,> 324 mg/kg,> 324 mg/kg,> 81 mg/kg,36 mg/kg,> 81 mg/kg,–
CCN(CC)CCN=C1c2ccccc2C2CC2c2ccccc21 (centres undefined),> 324 mg/kg,100 mg/kg,200 mg/kg,36 mg/kg,–,36 mg/kg,–,ED50 (Mus musculus [16]): 6.9 mg/kg; ED50 (Mus musculus [17]): 1.4 mg/kg
CNCCN=C1c2ccccc2C2CC2c2ccccc21 (centres undefined),> 324 mg/kg,300 mg/kg,300 mg/kg,60 mg/kg,–,36 mg/kg,–,ED50 (Mus musculus [18]): 0.6 mg/kg; ED50 (Mus musculus [19]): 2.6 mg/kg
CN(C)CCN=C1c2ccccc2C2CC2c2ccccc21 (centres undefined),60 mg/kg,> 324 mg/kg,> 324 mg/kg,20 mg/kg,–,20 mg/kg,–,ED50 (Mus musculus [20]): 0.7 mg/kg; ED50 (Mus musculus [21]): 0.25 mg/kg
CCNCCN=C1c2ccccc2CCc2ccccc21,> 324 mg/kg,60 mg/kg,36 mg/kg,20 mg/kg,> 125 mg/kg,20 mg/kg,> 125 mg/kg,–
CN(C)CCNC1c2ccccc2CCc2ccccc21,> 324 mg/kg,60 mg/kg,200 mg/kg,20 mg/kg,> 125 mg/kg,20 mg/kg,–,ED50 (Mus musculus [22]): > 125 mg/kg
CN(C)CCC=C1c2ccccc2COc2ccccc21 [DOXEPIN],> 324 mg/kg,62 mg/kg,232 mg/kg,56 mg/kg,5.9 mg/kg,23 mg/kg,–,ED50 (Mus musculus [22]): 27 mg/kg
CN(C)CCCN1c2ccccc2CCc2ccccc21 [IMIPRAMINE],> 324 mg/kg,209 mg/kg,305 mg/kg,198 mg/kg,0.9 mg/kg,62 mg/kg,–,ED50 (Mus musculus [22]): 2.2 mg/kg
